PMC3286832 (Nature Communications, 2011)

Legend:
[1] = system: hDNMT3A K47 methylation in 293T cells; test: Methylation in 293T cells; assay type: cell-based, human; conditions: coexpression in 293T cells, metabolic labelling with 3H-Met or western blot
How it was run: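 GLP stable knockdown 293T cells expressed Myc-hDNMT3A (WT or K47R), with or without Flag-GLP or G9a, for 36 h. Cells were starved 30 min in methionine-free medium with cycloheximide (100 μg ml−1) and chloramphenicol (40 μg ml−1), then labelled 4 h with 10 μCi ml−1 L-[methyl-3H]methionine. Myc-hDNMT3A was immunoprecipitated with anti-Myc, washed with 600 mM NaCl IPH buffer, and detected by autoradiography.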

[2] = system: MPP8–GLP interaction in 293T cells; test: Co-immunoprecipitation of MPP8 and GLP in 293T cells; assay type: cell-based, human
How it was run: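 293T cells (parental, or MPP8 stable knockdown for the chromodomain W80A mutant) were cotransfected with Flag-MPP8 and HA-GLP (WT, K199R, K205R or K209R) for 48 h. Lysates were immunoprecipitated with 1 μg anti-HA or anti-Flag on protein-G agarose, washed with IPH containing 300 or 600 mM NaCl, and analysed by western blot. Input was 5%.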

Molecule | methylation of hDNMT3A in cells [1] | MPP8–GLP interaction in cells [2]
GLP: G9a-like protein, wild-type (protein, left off: HA, end not stated, kept) MAAADAEAVPARGEPQQDCCVKTELLGEETPMAADEGSAEKQAGEAHMAADGETNGSCENSDASSHANAAKHTQDSARVNPQDGTNTLTRIAENGVSERDSEAAKQNHVTADDFVQTSVIGSNGYILNKPALQAQPLRTTSTLASSLPGHAAKTLPGGAGKGRTPSAFPQTPAAPPATLGEGSADTEDRKLPAPGADVKVHRARKTMPKSVVGLHAASKDPREVREARDHKEPKEEINKNISDFGRQQLLPPFPSLHQSLPQNQCYMATTKSQTACLPFVLAAAVSRKKKRRMGTYSLVPKKKTKVLKQRTVIEMFKSITHSTVGSKGEKDLGASSLHVNGESLEMDSDEDDSEELEEDDGHGAEQAAAFPTEDSRTSKESMSEADRAQKMDGESEEEQESVDTGEEEEGGDESDLSSESSIKKKFLKRKGKTDSPWIKPARKRRRRSRKKPSGALGSESYKSSAGSAEQTAPGDSTGYMEVSLDSLDLRVKGILSSQAEGLANGPDVLETDGLQEVPLCSCRMETPKSREITTLANNQCMATESVDHELGRCTNSVVKYELMRPSNKAPLLVLCEDHRGRMVKHQCCPGCGYFCTAGNFMECQPESSISHRFHKDCASRVNNASYCPHCGEESSKAKEVTIAKADTTSTVTPVPGQEKGSALEGRADTTTGSAAGPPLSEDDKLQGAASHVPEGFDPTGPAGLGRPTPGLSQGPGKETLESALIALDSEKPKKLRFHPKQLYFSARQGELQKVLLMLVDGIDPNFKMEHQNKRSPLHAAAEAGHVDICHMLVQAGANIDTCSEDQRTPLMEAAENNHLEAVKYLIKAGALVDPKDAEGSTCLHLAAKKGHYEVVQYLLSNGQMDVNCQDDGGWTPMIWATEYKHVDLVKLLLSKGSDINIRDNEENICLHWAAFSGCVDIAEILLAAKCDLHAVNIHGDSPLHIAARENRYDCVVLFLSRDSDVTLKNKEGETPLQCASLNSQVWSALQMSKALQDSAPDRPSPVERIVSRDIARGYERIPIPCVNAVDSEPCPSNYKYVSQNCVTSPMNIDRNITHLQYCVCIDDCSSSNCMCGQLSMRCWYDKDGRLLPEFNMAEPPLIFECNHACSCWRNCRNRVVQNGLRARLQLYRTRDMGWGVRSLQDIPPGTFVCEYVGELISDSEADVREEDSYLFDLDNKDGEVYCIDARFYGNVSRFINHHCEPNLVPVRVFMAHQDLRFPRIAFFSTRLIEAGEQLGFDYGERFWDIKGKLFSCRCGSPKCRHSSAALAQRQASAAQEAQEDGLPDTSSAAAADPL | markedly increased | –
GLP K199R: HA–GLP K199R mutant (protein, left off: HA, end not stated, kept) MAAADAEAVPARGEPQQDCCVKTELLGEETPMAADEGSAEKQAGEAHMAADGETNGSCENSDASSHANAAKHTQDSARVNPQDGTNTLTRIAENGVSERDSEAAKQNHVTADDFVQTSVIGSNGYILNKPALQAQPLRTTSTLASSLPGHAAKTLPGGAGKGRTPSAFPQTPAAPPATLGEGSADTEDRKLPAPGADVRVHRARKTMPKSVVGLHAASKDPREVREARDHKEPKEEINKNISDFGRQQLLPPFPSLHQSLPQNQCYMATTKSQTACLPFVLAAAVSRKKKRRMGTYSLVPKKKTKVLKQRTVIEMFKSITHSTVGSKGEKDLGASSLHVNGESLEMDSDEDDSEELEEDDGHGAEQAAAFPTEDSRTSKESMSEADRAQKMDGESEEEQESVDTGEEEEGGDESDLSSESSIKKKFLKRKGKTDSPWIKPARKRRRRSRKKPSGALGSESYKSSAGSAEQTAPGDSTGYMEVSLDSLDLRVKGILSSQAEGLANGPDVLETDGLQEVPLCSCRMETPKSREITTLANNQCMATESVDHELGRCTNSVVKYELMRPSNKAPLLVLCEDHRGRMVKHQCCPGCGYFCTAGNFMECQPESSISHRFHKDCASRVNNASYCPHCGEESSKAKEVTIAKADTTSTVTPVPGQEKGSALEGRADTTTGSAAGPPLSEDDKLQGAASHVPEGFDPTGPAGLGRPTPGLSQGPGKETLESALIALDSEKPKKLRFHPKQLYFSARQGELQKVLLMLVDGIDPNFKMEHQNKRSPLHAAAEAGHVDICHMLVQAGANIDTCSEDQRTPLMEAAENNHLEAVKYLIKAGALVDPKDAEGSTCLHLAAKKGHYEVVQYLLSNGQMDVNCQDDGGWTPMIWATEYKHVDLVKLLLSKGSDINIRDNEENICLHWAAFSGCVDIAEILLAAKCDLHAVNIHGDSPLHIAARENRYDCVVLFLSRDSDVTLKNKEGETPLQCASLNSQVWSALQMSKALQDSAPDRPSPVERIVSRDIARGYERIPIPCVNAVDSEPCPSNYKYVSQNCVTSPMNIDRNITHLQYCVCIDDCSSSNCMCGQLSMRCWYDKDGRLLPEFNMAEPPLIFECNHACSCWRNCRNRVVQNGLRARLQLYRTRDMGWGVRSLQDIPPGTFVCEYVGELISDSEADVREEDSYLFDLDNKDGEVYCIDARFYGNVSRFINHHCEPNLVPVRVFMAHQDLRFPRIAFFSTRLIEAGEQLGFDYGERFWDIKGKLFSCRCGSPKCRHSSAALAQRQASAAQEAQEDGLPDTSSAAAADPL | – | had little effect
GLP K209R: HA–GLP K209R mutant (protein, left off: HA, end not stated, kept) MAAADAEAVPARGEPQQDCCVKTELLGEETPMAADEGSAEKQAGEAHMAADGETNGSCENSDASSHANAAKHTQDSARVNPQDGTNTLTRIAENGVSERDSEAAKQNHVTADDFVQTSVIGSNGYILNKPALQAQPLRTTSTLASSLPGHAAKTLPGGAGKGRTPSAFPQTPAAPPATLGEGSADTEDRKLPAPGADVKVHRARKTMPRSVVGLHAASKDPREVREARDHKEPKEEINKNISDFGRQQLLPPFPSLHQSLPQNQCYMATTKSQTACLPFVLAAAVSRKKKRRMGTYSLVPKKKTKVLKQRTVIEMFKSITHSTVGSKGEKDLGASSLHVNGESLEMDSDEDDSEELEEDDGHGAEQAAAFPTEDSRTSKESMSEADRAQKMDGESEEEQESVDTGEEEEGGDESDLSSESSIKKKFLKRKGKTDSPWIKPARKRRRRSRKKPSGALGSESYKSSAGSAEQTAPGDSTGYMEVSLDSLDLRVKGILSSQAEGLANGPDVLETDGLQEVPLCSCRMETPKSREITTLANNQCMATESVDHELGRCTNSVVKYELMRPSNKAPLLVLCEDHRGRMVKHQCCPGCGYFCTAGNFMECQPESSISHRFHKDCASRVNNASYCPHCGEESSKAKEVTIAKADTTSTVTPVPGQEKGSALEGRADTTTGSAAGPPLSEDDKLQGAASHVPEGFDPTGPAGLGRPTPGLSQGPGKETLESALIALDSEKPKKLRFHPKQLYFSARQGELQKVLLMLVDGIDPNFKMEHQNKRSPLHAAAEAGHVDICHMLVQAGANIDTCSEDQRTPLMEAAENNHLEAVKYLIKAGALVDPKDAEGSTCLHLAAKKGHYEVVQYLLSNGQMDVNCQDDGGWTPMIWATEYKHVDLVKLLLSKGSDINIRDNEENICLHWAAFSGCVDIAEILLAAKCDLHAVNIHGDSPLHIAARENRYDCVVLFLSRDSDVTLKNKEGETPLQCASLNSQVWSALQMSKALQDSAPDRPSPVERIVSRDIARGYERIPIPCVNAVDSEPCPSNYKYVSQNCVTSPMNIDRNITHLQYCVCIDDCSSSNCMCGQLSMRCWYDKDGRLLPEFNMAEPPLIFECNHACSCWRNCRNRVVQNGLRARLQLYRTRDMGWGVRSLQDIPPGTFVCEYVGELISDSEADVREEDSYLFDLDNKDGEVYCIDARFYGNVSRFINHHCEPNLVPVRVFMAHQDLRFPRIAFFSTRLIEAGEQLGFDYGERFWDIKGKLFSCRCGSPKCRHSSAALAQRQASAAQEAQEDGLPDTSSAAAADPL | – | had little effect
GLP K205R: HA–GLP K205R mutant (protein, left off: HA, end not stated, kept) MAAADAEAVPARGEPQQDCCVKTELLGEETPMAADEGSAEKQAGEAHMAADGETNGSCENSDASSHANAAKHTQDSARVNPQDGTNTLTRIAENGVSERDSEAAKQNHVTADDFVQTSVIGSNGYILNKPALQAQPLRTTSTLASSLPGHAAKTLPGGAGKGRTPSAFPQTPAAPPATLGEGSADTEDRKLPAPGADVKVHRARRTMPKSVVGLHAASKDPREVREARDHKEPKEEINKNISDFGRQQLLPPFPSLHQSLPQNQCYMATTKSQTACLPFVLAAAVSRKKKRRMGTYSLVPKKKTKVLKQRTVIEMFKSITHSTVGSKGEKDLGASSLHVNGESLEMDSDEDDSEELEEDDGHGAEQAAAFPTEDSRTSKESMSEADRAQKMDGESEEEQESVDTGEEEEGGDESDLSSESSIKKKFLKRKGKTDSPWIKPARKRRRRSRKKPSGALGSESYKSSAGSAEQTAPGDSTGYMEVSLDSLDLRVKGILSSQAEGLANGPDVLETDGLQEVPLCSCRMETPKSREITTLANNQCMATESVDHELGRCTNSVVKYELMRPSNKAPLLVLCEDHRGRMVKHQCCPGCGYFCTAGNFMECQPESSISHRFHKDCASRVNNASYCPHCGEESSKAKEVTIAKADTTSTVTPVPGQEKGSALEGRADTTTGSAAGPPLSEDDKLQGAASHVPEGFDPTGPAGLGRPTPGLSQGPGKETLESALIALDSEKPKKLRFHPKQLYFSARQGELQKVLLMLVDGIDPNFKMEHQNKRSPLHAAAEAGHVDICHMLVQAGANIDTCSEDQRTPLMEAAENNHLEAVKYLIKAGALVDPKDAEGSTCLHLAAKKGHYEVVQYLLSNGQMDVNCQDDGGWTPMIWATEYKHVDLVKLLLSKGSDINIRDNEENICLHWAAFSGCVDIAEILLAAKCDLHAVNIHGDSPLHIAARENRYDCVVLFLSRDSDVTLKNKEGETPLQCASLNSQVWSALQMSKALQDSAPDRPSPVERIVSRDIARGYERIPIPCVNAVDSEPCPSNYKYVSQNCVTSPMNIDRNITHLQYCVCIDDCSSSNCMCGQLSMRCWYDKDGRLLPEFNMAEPPLIFECNHACSCWRNCRNRVVQNGLRARLQLYRTRDMGWGVRSLQDIPPGTFVCEYVGELISDSEADVREEDSYLFDLDNKDGEVYCIDARFYGNVSRFINHHCEPNLVPVRVFMAHQDLRFPRIAFFSTRLIEAGEQLGFDYGERFWDIKGKLFSCRCGSPKCRHSSAALAQRQASAAQEAQEDGLPDTSSAAAADPL | – | impairs GLP–MPP8 interaction in cells
